This is a sample that favours compounds with a hit; in the whole collection about 4% have one here.
WT yeast gro inh: growth inhibition of WT yeast, mitochondrial fusion screen; mitochondrial fusion phenotypic screen, WT strain; inhibition, % at 10 µM; 2.1% of 190,000 active; AID 1362; in the data active = inhibition above about 58%; tested in S. cerevisiae
MT stabilize HCS: microtubule stabilization, imaging screen; HeLa tubulin immunostaining HCS, 24 h; share of cells brighter than vehicle mean+2SD; % tubulin-high responders, % at 10 µM; 0.83% of 200,000 active;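 active = plate Z-score above 3 for both tubulin-high and condensed-nucleus cell shares, with cell loss under 80%, at 10 µM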;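 also: anti alpha tubulin signal scored within the nucleus-defined area of each cell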
b-catenin transl: modulators of beta-catenin nuclear translocation | HeLa beta-catenin nuclear translocation, immunofluorescence imaging | nuclear translocation activity, % at 5 µM | 0.3% of 190,000 active | AID 1665;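 active = nuclear translocation activity above 50% at 5 µM, with a well cell count of 50 or more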;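 also: per-cell ratio of nuclear to cytoplasmic median beta-catenin stain intensity; plate controls were DMSO negative control for no effect and GSK-3 inhibitor IX positive control for full effect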
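Test system: HeLa cells, endogenous beta-catenin; Compound: single 5 µM dose plus 0.02–20 µM confirmation series; Times: compound exposure 24 h at 37°C; Signal: fluorescence imaging of beta-catenin antibody stain plus DAPI; Read-out: % activation, nuclear-to-cytoplasmic median beta-catenin signal ratio per cell.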
Pf gametocyte: kills late stage P. falciparum gametocytes | P. falciparum stage V gametocytes, ATP luminescence, 24 h | inhibition, % at 10.9 µM | 0.065% of 150,000 active | AID 743093;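 active = inhibition above the mean plus 3 SD of compounds within the control limits, set per campaign, cut at about 38% in these data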;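 also: 0% = DMSO wells and 100% = medium only without gametocytes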
KCC2 mod: KCC2 (human) Cl- transport modulation; KCC2 cells, thallium flux FluoZin-2 fluorescence; B-score of Tl+ flux slope (higher = more flux/activation; lower = inhibition) at 10 µM; 2.2% of 190,000 active;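 active = thallium flux slope and its plate-corrected score both differing from the plate sample mean at a set confidence after two filtering rounds, in either direction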;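 also: slope of fluorescence scaled to starting intensity during 10 to 20 s after thallium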
An asterisk follows results filed as active; i = inactive; . = no result shown.

SMILES	WT yeast gro inh	MT stabilize HCS	b-catenin transl	Pf gametocyte	KCC2 mod
Cc1cc2c(cc1C)C(c1ccccc1Br)CC(=O)N2 (stereo unspecified)	-3	10	0	-5	1.5
COc1ccc(S(=O)(=O)Nc2ccccn2)cc1	.	.	.	16	.
CS(=O)(=O)n1nc(-c2ccc(Cl)cc2)nc1SCc1ccccc1	55	5	2	-24	.
Cc1cc(Nc2ccccc2)nn1C(=O)c1ccc(Cl)cc1	80*	1	2	.	0.23
Cc1cccc(C(=O)Nc2nc(C)c(C(=O)Nc3ccc4c(c3)CCC4)s2)c1	11	43*	.	-10	-0.18
O=C(c1cccc(S(=O)(=O)N2CCCC2)c1)N1CCN(c2ccccc2)CC1	17	18*	.	.	-0.13
COCC(=O)NNC(=S)Nc1cccc(C)c1C	5	2	-1	.	0.98
COc1ccc(CCN2CC(C(=O)NC3CCCCC3)CC2=O)cc1OC (stereo unspecified)	0	1	-2	5	0.65
COc1cccc(/C=N\n2c(C)nnc2C)c1OC	-8	4	-2	.	.
O=C(Nc1ccccc1Br)C(=O)N1CCCC1	-4	2	0	-11	-0.38
OCC[C@H]1C[C@@H](O)[C@H](O)[C@]2(CCCO2)O1	.	.	.	-9	.
COc1ccc(C2C(C#N)=C(SC)NC3=C2C(=O)CC(C)(C)C3)cc1 (stereo unspecified)	79*	3	-1	-22	-1.6
CCN(CC)c1ccc(/C=N/NC(=O)c2ccc(Br)o2)cc1	13	33*	.	-10	-2.4
Cc1cc(NCCCn2ccnc2)n2nc(C)c(-c3ccc(Cl)cc3)c2n1	65*	4	.	11	1.4
CCCCCCCCC(=O)N/N=C/c1ccccn1	-8	4	2	-3	.
Cc1cccc(C)c1NC(=S)NC(=O)c1ccc(Br)o1	3	2	2	18	192*
O=C(NCc1ccco1)c1cc2sccc2n1Cc1ccccc1	61*	4	-1	2	-0.49
CSc1ncccc1C(=O)OCC(=O)c1cccs1	-10	2	-5	21	-0.49
N#Cc1cnc(SCC(=O)NNC(=O)COc2cccc3ccccc23)nc1N	-25	2	.	-18	0.7
CNC(=S)N/N=C/C1=CCC2CC1C2(C)C (stereo unspecified)	18	3	2	2	1.5
COc1ccc(/C=N/n2c(SC)nnc2-c2ccccc2)cc1C	24	27*	2	.	-0.013
O=c1c2cc(Br)ccc2nc(-c2cccc(C(F)(F)F)c2)n1O	9	3	1	2	24*
Cc1c(C)c2cc(Cl)c(O)c(CN3CCCC(C)C3)c2oc1=O (stereo unspecified)	66*	5	.	-28	-0.58
CC1CCN(C(=S)c2cn(Cc3ccccc3F)c3ccccc23)CC1	74*	1	-3	.	-0.24
O=c1cc(CCl)[nH]c2nc3ccccc3n12	.	.	-1	24	.
SMILES	WT yeast gro inh	MT stabilize HCS	b-catenin transl	Pf gametocyte	KCC2 mod
CCOc1ccc(CN(C(=O)c2oc3cc(C)ccc3c2C)C2CCS(=O)(=O)C2)cc1 (stereo unspecified)	39	41*	.	-17	.
CCCCSc1ccc2nc(-c3ccc(C#N)cc3)cn2c1	48	1	-1	.	-1.2
O=C1CCC[C@@H]2Cc3nc4ccc(Cl)cc4cc3[C@@H]3CCN1[C@H]23	.	.	.	-14	.
O=C(Nc1ccccn1)c1csc2c1CCCC2	72*	2	1	7	.
Cc1nc(NC(=O)CSc2nnc(-c3ccc4c(c3)OCO4)o2)c(Cl)cc1Cl	5	5	0	.	-0.097
COc1cc(/C=C2\SC(=S)N(Nc3ncc(C(F)(F)F)cc3Cl)C2=O)ccc1O	83*	7	.	.	-0.65
CC(C)OC(=O)CSc1nnc(-c2cnccn2)n1Cc1ccco1	35	5	-6	.	-0.2
Cc1cc(OCc2cccc(Cl)c2)c(C)cc1CN1CCOCC1	70*	5	-1	4	-0.14
O=c1c2ccccc2[nH]c(=S)n1C1CCCCC1	2	4	-5	6	69*
O=c1[nH]c(-c2cccnc2)nc2sc(-c3ccccc3)cc12	-11	20*	120*	.	-0.48
CN(C)S(=O)(=O)c1ccc(NC(=O)COC(=O)CC2CC3CCC2C3)cc1 (stereo unspecified)	8	1	-4	.	0.029
Oc1cccc(/C=N/N2CCN(C3c4ccccc4-c4ccccc43)CC2)c1	.	.	0	-24	.
Cc1cccc2cc(CN(Cc3nnnn3C3CCCCC3)C3CCCC3)c3nnnn3c12	-5	2	1	13	-0.77
O=C1c2ccccc2CCC12N=NCC2c1ccc(Br)cc1 (stereo unspecified)	68*	24	.	-4	-0.37
Cc1ccc(-n2ncc3c(SCc4cccnc4)ncnc32)c(C)c1	11	4	13	-29	-1
C[C@H]1CCC(=O)N([C@H](CN=[N+]=[N-])Cc2ccccc2)CC1	.	.	.	-20	.
CCCCC(=O)Nc1nc(C)c(-c2csc(Nc3cc(OC)ccc3OC)n2)s1	19	52*	39	.	-0.21
COc1cc(C(=O)NC2CCCC2)c(Br)c(OC)c1OC	11	5	3	4	0.67
Cc1ccccc1-n1c(-c2csc(C)c2C)n[nH]c1=S	24	3	-1	-12	2.4
NCCOc1ccc(C23CC4CC(CC(C4)C2)C3)cc1	97*	4	1	-9	0.31
c1ccc(Cn2c(CNc3nc4ccccc4n3CCN3CCCCC3)nc3ccccc32)cc1	64*	5	-6	.	-0.18
CN(C)c1ccc(N=Nc2nc3ccccc3n2C)cc1	.	.	2	49*	-2.3
CC(C)(C)c1ccc(OCCCNCc2ccccc2)cc1	87*	3	-1	4	-2
CCOc1cc(/C=C2\SC(=S)N(Nc3ccccc3)C2=O)ccc1O	69*	8	0	-27	-0.21
NC(=O)C1(N2CCCCC2)CCN(c2nc(-c3ccc(Br)cc3)cs2)CC1	65*	2	.	4	.
SMILES	WT yeast gro inh	MT stabilize HCS	b-catenin transl	Pf gametocyte	KCC2 mod
CC(=O)NNC(=S)NC(=O)C(c1ccccc1)c1ccccc1	-8	4	0	4	-1.4
CN(C)S(=O)(=O)c1cccc(NC(=O)c2ccc3nccnc3c2)c1	.	.	0	-4	-0.3
Cc1cc(Nc2nc(Cl)c(Cl)cc2Cl)n(-c2ccccc2)n1	65*	17*	3	.	-0.52
CN1CCN(c2nc(-c3ccccc3)nc(-c3ccccc3)c2C#N)CC1	73*	9.8*	2	9	0.25
Cc1cccn2c(=O)c(C=NCCO)c(NCc3ccco3)nc12	0	3	-4	-25	-0.51
CCOC(=O)c1c(C)oc2c1c(C=NCCO)c(O)c1ccccc12	4	2	-6	.	-0.84
